Consider 16 compounds from ChEMBL document CHEMBL4261626, “Design, synthesis, and effects of novel phenylpyrimidines as glucagon receptor antagonists” (Bioorg Med Chem, 2018).

Each structure is given as a SMILES string. The source made the active and inactive calls. No cut-off for these calls is given here.

Series [1] is described as follows: (§1) Cytotoxicity against C57BL/6N mouse primary hepatocytes assessed as cell viability at 20 uM after 24 hrs by CCK8 assay. It is filed as cell-based, Hepatocyte. The note with it: C57BL/6N, primary hepatocytes, read-out: Activity. In short, it runs like this:
(§2)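 Hepatocytes were isolated by portal-vein perfusion and Percoll gradient from 10-week male C57BL/6N mice. Cells were seeded at 1×10^4/well and exposed to 20 μM compound in cell plating reagent for 24 h. CCK-8 was then added for 2 h at 37 °C and absorbance read at 450 nm. Three independent experiments, each in triplicate.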
Background: Tetrazolium assays rely on reduction of a dye to a coloured formazan, in cell work by metabolically active cells.

Series [2] has as its target T1, Glucagon receptor (Homo sapiens, UniProt P47871). Briefly: Antagonist activity at human glucagon receptor expressed in CHO-K1 GCGR Gs cells assessed as inhibition of glucagon-induced cAMP accumulation at 10 uM pre-incubated for 10 mins before glucagon and forskolin addition and further incubated for 30 mins by luminescence-based assay. In kind it is functional, cell-based. As to conditions: in the assay text read “pre-incubated for 15 mins” for “pre-incubated for 10 mins”. The gist of the method: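 CHO-K1 GCGR Gs cells were seeded at 1×10^4/well. The next day they were pre-treated with compound at 10 μM in PBS for 15 min at 37 °C, 5% CO₂. Then 0.1 nM glucagon plus 10 μM forskolin was added for a further 30 min. cAMP was read by HitHunter enzyme-complementation luminescence. Three independent experiments.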

The target in series [3] is T1, Glucagon receptor. Briefly: Antagonist activity at human glucagon receptor expressed in CHO-K1 GCGR Gs cells assessed as inhibition of glucagon-induced cAMP accumulation pre-incubated for 10 mins before glucagon and forskolin addition and further incubated for 30 mins by luminescence-based assay. As to conditions: in the assay text read “pre-incubated for 15 mins” for “pre-incubated for 10 mins”. In kind it is functional, cell-based. The gist of the method: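 Glucagon-receptor CHO-K1 GCGR Gs cells (1×10^4/well, plated the day before) were exposed to compound at 0.0001–100 μM in PBS for 15 min at 37 °C. Cells were then stimulated with 0.1 nM glucagon and 10 μM forskolin for 30 min. cAMP was measured by HitHunter luminescence. IC50 was fitted from three independent determinations.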

For series [4], the system named is Hepatocyte. Nature of the series: Inhibition of glucagon-induced glucose production in C57BL/6N mouse primary hepatocytes grown under gluconeogenic medium at 20 uM after 30 mins by glucose assay reagent-based glucose oxidase method. As to conditions: 0.5 h. In kind it is functional. The gist of the method: (§3)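 Primary mouse hepatocytes were plated at 2.5×10^5/well. After 24 h they were washed and held 3 h in glucose-free DMEM. Compound (20 μM screen, or 1–100 μM series) was then added with 20 mM sodium lactate, 2 mM sodium pyruvate and 10 nM glucagon. Medium glucose was assayed by kit after 30 min and normalized to cellular protein. Five independent experiments, each in triplicate.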

Series [5] relates to Hepatocyte. Briefly: Inhibition of glucagon-induced glucose production in C57BL/6N mouse primary hepatocytes grown under gluconeogenic medium after 30 mins by glucose assay reagent-based glucose oxidase method. In kind it is functional, cell-based. The gist of the method: as §3
The test system of series [6] is Hepatocyte. Briefly: Inhibition of glucagon-induced glucose production in C57BL/6N mouse primary hepatocytes grown under gluconeogenic medium at 10 uM after 30 mins by glucose assay reagent-based glucose oxidase method. It is filed as functional, cell-based. In short, it runs like this: as §3
The subject of series [7] is Hepatocyte. Described as §1. It is filed as cell-based. The note with it: hepatocytes, 24 h, 20 µM. In short, it runs like this: as §2
Series [8] relates to Hepatocyte. Briefly: Inhibition of glucagon-induced glucose production in C57BL/6N mouse primary hepatocytes grown under gluconeogenic medium at 20 uM after 3 hrs by glucose assay reagent-based glucose oxidase method. In kind it is functional, cell-based. In short, it runs like this: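 Mouse primary hepatocytes in glucose-free DMEM were given 20 μM compound for 3 h with 10 nM glucagon, 2 mM sodium pyruvate and 20 mM sodium lactate. Medium glucose was measured by glucose assay kit 30 min after glucagon. Three independent experiments.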

The test system of series [9] is Mus musculus. Briefly: Antihyperglycemic activity in db/db mouse assessed as reduction in blood glucose level at 50 mg/kg, po administered once per day for 4 weeks and measured after 12 hrs fasting. It is filed as functional, organism-based. In short, it runs like this:
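Male db/db mice were obtained at 6 weeks; only animals with blood glucose over 400 mg/dL were used. They were dosed 50 mg/kg by oral intubation once daily for 4 weeks, in 9% cremophore with 10% DMSO in sterile water. Fasting blood glucose was read by glucometer after a 12 h fast at week 4. n=7/group.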

Series [10] deals with Mus musculus. Nature of the series: Antihyperglycemic activity in db/db mouse assessed pretreated at 50 mg/kg, po administered via intubation once per day for 4 weeks followed by fasting for 5 hrs before second administration at 50 mg/kg via oral gavage and subsequent glucagon challenge after 1 hr and measured durimng 15 to 60 mins post glucagon injection. In kind it is functional, organism-based. The gist of the method:
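Diabetic db/db mice were dosed orally at 50 mg/kg daily for 4 weeks (vehicle 9% cremophore/10% DMSO in sterile water). They were then fasted 5 h and re-dosed 50 mg/kg by gavage. After 1 h they received glucagon 15 μg/kg i.p. Blood glucose was measured at 15, 30, 45 and 60 min. n=4–6/group.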

T1 sequence (P47871 whole entry): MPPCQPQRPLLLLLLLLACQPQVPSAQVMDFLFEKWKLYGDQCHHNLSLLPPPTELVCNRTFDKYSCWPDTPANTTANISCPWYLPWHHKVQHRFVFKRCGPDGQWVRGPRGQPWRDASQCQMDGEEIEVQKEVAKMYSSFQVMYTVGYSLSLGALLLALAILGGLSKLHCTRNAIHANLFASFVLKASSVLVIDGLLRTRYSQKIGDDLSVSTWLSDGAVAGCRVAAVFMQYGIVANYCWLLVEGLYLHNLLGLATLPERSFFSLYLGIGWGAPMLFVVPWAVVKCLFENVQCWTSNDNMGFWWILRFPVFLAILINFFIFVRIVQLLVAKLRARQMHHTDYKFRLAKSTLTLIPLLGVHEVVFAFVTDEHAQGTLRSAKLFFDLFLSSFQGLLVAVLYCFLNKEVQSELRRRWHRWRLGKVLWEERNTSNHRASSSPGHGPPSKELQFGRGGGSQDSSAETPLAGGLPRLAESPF

Regarding `CCCCC(Oc1ncc(-c2ccccc2Cl)cn1)c1ccc(C(=O)NCCC(=O)O)cc1` (configuration not stated), the viability at 24 h, 20 µM in [1] is more than 80%. In series [2], the inhibition was more than 60%.

As to `CCCCC(Oc1ncc(-c2ccc(C(C)(C)C)cc2)cn1)c1ccc(C(=O)NCCC(=O)O)cc1` (configuration not stated), in series [1], the viability at 24 h, 20 µM is more than 80%. Moreover, the inhibition is more than 60% in [2] and “Dose-dependent effect” in series [5]. In [3], the IC50 was determined as 6 µM. For the same compound, the inhibition at 20 µM in [4] is more than 60%. Besides, the inhibition result in series [6] was “Active”.

As to `CCCCC(Oc1ncc(-c2cccc(Cl)c2)cn1)c1ccc(C(=O)NCCC(=O)O)cc1` (configuration not stated), the viability at 24 h, 20 µM in series [1] was more than 80%. Also, the inhibition in series [2] is more than 60%.

Regarding `CCCCC(Oc1ncc(-c2ccc(Oc3ccccc3)cc2)cn1)c1ccc(C(=O)NCCC(=O)O)cc1` (configuration not stated), in [1], the viability at 24 h, 20 µM is more than 80%. Besides, in [2], the inhibition is more than 60%. Also, in series [3], the IC50 was 8.2 µM. The compound further came in with an inhibition at 20 µM in series [4] of more than 60%.

As for `CCCC[C@@H](Oc1ncc(-c2ccc(C(C)(C)C)cc2)cn1)c1ccc(C(=O)NCCC(=O)O)cc1`, the Activity entry in [7] is on record as “Toxic”. Besides, the inhibition entry in [8] was “inactive”.

Consider `CCCCC(Oc1ncc(-c2ccc(CC)cc2)cn1)c1ccc(C(=O)NCCC(=O)O)cc1` (configuration not stated), for which the viability at 24 h, 20 µM in series [1] is more than 80%. In [2], the inhibition is more than 60%. In addition, the IC50 in series [3] came out at 17.7 µM. Moreover, the inhibition at 20 µM in [4] was more than 60%.

Consider `Cc1cc(O[C@@H](CCC(F)(F)F)c2ccc(C(=O)NCCC(=O)O)cc2)cc(C)c1-c1ccc(C(C)(C)C)cc1`, for which, in [9], the result was inactive.

In the case of `CCCCC(Oc1ncc(-c2ccc(C(F)(F)F)cc2)cn1)c1ccc(C(=O)NCCC(=O)O)cc1` (configuration not stated), the viability at 24 h, 20 µM in series [1] is more than 80%. Besides, the inhibition in [2] is more than 60%.

Take `CCCC[C@@H](Oc1ncc(-c2ccccc2)cn1)c1ccc(C(=O)NCCC(=O)O)cc1`: in series [7], the Activity result is listed as “Non-Toxic”. In addition, the IC50 in [3] came out at 9.3 µM. The inhibition result in [8] was “Active”. In addition, the result in [9] and in series [10] was Active.

On to `CCCCC(Oc1ncc(-c2ccc(Cl)cc2)cn1)c1ccc(C(=O)NCCC(=O)O)cc1` (configuration not stated), for which, in series [1], the viability at 24 h, 20 µM was more than 80%. The inhibition in series [2] is more than 60%.

On to `CCC(CC)C(=O)Nc1sc2c(c1C#N)CCC(C(C)(C)CC)C2` (configuration not stated), for which the viability at 24 h, 20 µM in series [1] was more than 80%. Also, in series [2], the inhibition was more than 60%.

Turning to `CCCCC(Oc1ncc(-c2cc(Cl)cc(Cl)c2)cn1)c1ccc(C(=O)NCCC(=O)O)cc1` (configuration not stated), the viability at 24 h, 20 µM in [1] is more than 80%. In addition, the figures for the inhibition in series [2] and in [5] were more than 60% and “Dose-dependent effect”, respectively. Further, the IC50 in series [3] was 6.9 µM. The compound also registered an inhibition at 20 µM in [4] of more than 60%.

In the case of `CCCCC(Oc1ncc(-c2ccc(C(F)(F)F)cc2F)cn1)c1ccc(C(=O)NCCC(=O)O)cc1` (configuration not stated), the viability at 24 h, 20 µM in series [1] was more than 80%. Moreover, the inhibition in series [2] was more than 60%.

Consider `CCCC[C@H](Oc1ncc(-c2ccccc2)cn1)c1ccc(C(=O)NCCC(=O)O)cc1`, for which the Activity entry in series [7] is on record as “Toxic”. The IC50 in series [3] came out at 8.5 µM. For the same compound, in series [8], the inhibition result is “Active”. Moreover, the outcome in [9] and in series [10] was Active.

For the compound `CCCCC(Oc1ncc(-c2ccccc2)cn1)c1ccc(C(=O)NCCC(=O)O)cc1` (configuration not stated), the viability at 24 h, 20 µM in [1] was more than 80%. In addition, the inhibition in series [2] is more than 60%; in [5], “Dose-dependent effect”. For the same compound, the IC50 in series [3] stood at 4.1 µM. Moreover, the inhibition at 20 µM in series [4] is more than 60%. Besides, the inhibition entry in series [6] is “Active”.

On to `CCCC[C@H](Oc1ncc(-c2ccc(C(C)(C)C)cc2)cn1)c1ccc(C(=O)NCCC(=O)O)cc1`, for which, in [7], the Activity entry is reported as “Toxic”. The inhibition entry in series [8] was “inactive”.

Usually inhibition stands for the share of the control response that was lost under treatment. What is called IC50 is the concentration needed to halve the response being measured.
